Active and inactive are the calls of the source. No cut-off for these calls is given here.

Data set [1] has as its target T1, Phosphatidylinositol 4,5-bisphosphate 3-kinase catalytic subunit alpha isoform (Homo sapiens, UniProt P42336). The experiment in a line: Inhibition of PI3Kalpha.
Data set [2] is described as follows: Metabolic stability in mouse liver microsomes assessed as extraction ratio. Conditions: read-out: ERH. Type of data set: ADME, Microsome.
The target in data set [3] is T1, Phosphatidylinositol 4,5-bisphosphate 3-kinase catalytic subunit alpha isoform. In words: Inhibition of PI3Kalpha-mediated AKT phosphorylation at S473 by cell based assay.
In data set [4] the target is T2, Serine/threonine-protein kinase mTOR (Homo sapiens, UniProt P42345). The experiment in a line: Inhibition of mTOR.
A short description of data set [5]: Metabolic stability in rat liver microsomes assessed as extraction ratio. In kind it is ADME, Microsome. The note with it: read-out: ERH.
The subject of another data set is MDR1 (human). The experiment in a line: Efflux ratio of permeability from basolateral to apical side to apical to basolateral side of dog RRCK cells expressing human MDR1. Type of data set: ADME, cell-based, Canis lupus familiaris, MDCKII-LE.
The nature of data set [6]: Metabolic stability in human liver microsomes assessed as extraction ratio. Type of data set: ADME, Microsome. Conditions: read-out: ERH. A digest of the protocol: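 Human liver microsome CLint scaled up with liver physiology parameters (mg HLM/g liver, g liver/kg body weight) to mL/min/kg. Predicted hepatic clearance (CLH, mL/min/kg) then calculated by the well-stirred model. Extraction ratio taken as predicted CLH divided by hepatic blood flow (QH).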

Data set [7] deals with T3, Phosphatidylinositol 4,5-bisphosphate 3-kinase catalytic subunit delta isoform (Homo sapiens) (UniProt O00329).
T3 sequence (whole entry): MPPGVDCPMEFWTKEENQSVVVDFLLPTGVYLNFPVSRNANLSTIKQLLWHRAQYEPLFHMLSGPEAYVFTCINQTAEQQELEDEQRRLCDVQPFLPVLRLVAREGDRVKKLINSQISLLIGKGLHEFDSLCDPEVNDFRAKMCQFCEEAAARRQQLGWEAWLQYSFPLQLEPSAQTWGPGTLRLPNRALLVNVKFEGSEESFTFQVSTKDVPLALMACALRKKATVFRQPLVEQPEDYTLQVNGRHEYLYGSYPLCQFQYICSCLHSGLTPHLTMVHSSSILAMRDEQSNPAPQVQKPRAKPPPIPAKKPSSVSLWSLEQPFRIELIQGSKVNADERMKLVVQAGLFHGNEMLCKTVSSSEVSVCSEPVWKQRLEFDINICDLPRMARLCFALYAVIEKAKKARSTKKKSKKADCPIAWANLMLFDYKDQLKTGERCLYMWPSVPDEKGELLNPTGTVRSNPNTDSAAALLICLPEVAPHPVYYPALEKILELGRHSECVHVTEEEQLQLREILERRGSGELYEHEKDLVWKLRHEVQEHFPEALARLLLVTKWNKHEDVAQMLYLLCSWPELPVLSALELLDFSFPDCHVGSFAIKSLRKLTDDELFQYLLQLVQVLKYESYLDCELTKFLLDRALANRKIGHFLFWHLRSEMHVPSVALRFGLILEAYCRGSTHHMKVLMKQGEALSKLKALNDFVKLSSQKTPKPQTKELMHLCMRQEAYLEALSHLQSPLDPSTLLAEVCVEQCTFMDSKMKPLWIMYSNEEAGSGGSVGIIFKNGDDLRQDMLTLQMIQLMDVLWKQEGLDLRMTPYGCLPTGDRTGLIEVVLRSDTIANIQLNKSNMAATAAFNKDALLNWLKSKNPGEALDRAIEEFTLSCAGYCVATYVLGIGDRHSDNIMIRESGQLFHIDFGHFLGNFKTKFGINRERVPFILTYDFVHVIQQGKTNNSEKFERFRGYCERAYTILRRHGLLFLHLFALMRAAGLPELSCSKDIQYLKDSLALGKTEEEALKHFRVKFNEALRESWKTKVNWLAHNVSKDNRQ
In words: Inhibition of PI3Kdelta.

Another data set has as its system NCI-H460. The experiment in a line: Cytotoxicity against human NCI-H460 cells harboring PI3KCA mutation by MTT assay. In kind it is functional, cell-based.
A further data set has as its system NCI-H23. In words: Cytotoxicity against human NCI-H23 cells harboring PTEN mutation by MTT assay. In kind it is functional, cell-based.
The subject of another data set is NCI-H1975. In words: Cytotoxicity against human NCI-H1975 cells harboring PI3KCA mutation by MTT assay. Type of data set: functional, cell-based.
In a further data set the test system is NCI-H1650. In words: Cytotoxicity against PTEN deficient human NCI-H1650 cells by MTT assay. In kind it is functional, cell-based.
A further data set addresses CYP3A4 (Homo sapiens, UniProt P08684). In words: Inhibition of CYP3A4 at 3 uM. Type of data set: ADME.
The target of another data set is CYP2C9 (Homo sapiens, UniProt P11712). The experiment in a line: Inhibition of CYP2C9 at 3 uM. In kind it is ADME.
CYP2C9, sequence (P11712 whole entry): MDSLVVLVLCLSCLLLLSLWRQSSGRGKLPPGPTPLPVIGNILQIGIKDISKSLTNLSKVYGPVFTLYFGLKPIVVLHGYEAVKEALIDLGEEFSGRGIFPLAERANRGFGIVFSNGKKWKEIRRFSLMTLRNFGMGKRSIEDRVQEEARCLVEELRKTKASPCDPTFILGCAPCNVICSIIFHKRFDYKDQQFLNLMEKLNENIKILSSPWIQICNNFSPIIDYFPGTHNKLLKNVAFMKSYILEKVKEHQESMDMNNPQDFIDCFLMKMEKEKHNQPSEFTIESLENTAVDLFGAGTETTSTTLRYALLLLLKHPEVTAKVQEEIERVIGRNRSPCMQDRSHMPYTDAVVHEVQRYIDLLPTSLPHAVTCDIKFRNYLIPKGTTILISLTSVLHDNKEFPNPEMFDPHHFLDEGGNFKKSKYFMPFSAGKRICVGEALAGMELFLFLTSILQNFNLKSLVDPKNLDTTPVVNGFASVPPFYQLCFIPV
The target of the next data set is CYP2D6 (Homo sapiens, UniProt P10635). The experiment in a line: Inhibition of CYP2D6 at 3 uM. Type of data set: ADME.
CYP2D6, sequence (P10635 whole entry): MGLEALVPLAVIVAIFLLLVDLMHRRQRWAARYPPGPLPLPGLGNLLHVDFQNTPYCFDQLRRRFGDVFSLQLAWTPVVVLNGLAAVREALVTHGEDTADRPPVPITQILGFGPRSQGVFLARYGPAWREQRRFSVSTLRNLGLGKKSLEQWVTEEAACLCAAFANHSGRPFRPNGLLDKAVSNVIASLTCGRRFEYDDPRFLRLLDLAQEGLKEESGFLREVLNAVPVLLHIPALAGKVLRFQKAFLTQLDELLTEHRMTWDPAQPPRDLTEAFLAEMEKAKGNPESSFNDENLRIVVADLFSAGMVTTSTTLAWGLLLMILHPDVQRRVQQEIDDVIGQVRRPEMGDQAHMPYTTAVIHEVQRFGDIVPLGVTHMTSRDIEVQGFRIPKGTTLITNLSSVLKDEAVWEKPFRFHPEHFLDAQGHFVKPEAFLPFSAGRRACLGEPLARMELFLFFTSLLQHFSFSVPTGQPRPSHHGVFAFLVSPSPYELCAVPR
In another data set the target is T4, CYP1A2 (Homo sapiens, UniProt P05177).
T4 sequence (P05177 whole entry): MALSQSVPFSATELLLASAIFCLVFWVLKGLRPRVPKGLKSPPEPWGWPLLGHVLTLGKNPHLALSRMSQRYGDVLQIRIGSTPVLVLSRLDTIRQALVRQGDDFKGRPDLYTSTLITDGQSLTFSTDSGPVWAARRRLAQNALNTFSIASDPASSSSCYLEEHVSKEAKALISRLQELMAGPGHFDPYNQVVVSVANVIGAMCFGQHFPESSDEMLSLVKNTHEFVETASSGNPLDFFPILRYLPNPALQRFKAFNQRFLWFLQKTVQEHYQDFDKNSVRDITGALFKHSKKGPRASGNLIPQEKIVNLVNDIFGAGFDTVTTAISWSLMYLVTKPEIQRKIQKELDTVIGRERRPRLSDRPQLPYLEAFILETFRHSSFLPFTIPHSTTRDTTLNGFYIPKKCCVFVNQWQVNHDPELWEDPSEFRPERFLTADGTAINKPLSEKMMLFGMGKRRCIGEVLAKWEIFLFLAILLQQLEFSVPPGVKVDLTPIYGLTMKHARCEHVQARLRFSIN
The experiment in a line: Inhibition of CYP1A2 at 3 uM. In kind it is ADME.

Data set [8] can be described thus: Drug excretion in bile duct cannulated rat bile. Type of data set: ADME. Conditions: read-out: Drug excretion.
Data set [9] can be described thus: Drug excretion in bile duct cannulated rat urine. In kind it is ADME. Conditions: read-out: Drug excretion.
Data set [10] addresses T2, Serine/threonine-protein kinase mTOR. In words: Inhibition of mTOR at 1 uM.

T1 sequence (P42336 whole entry, canonical isoform): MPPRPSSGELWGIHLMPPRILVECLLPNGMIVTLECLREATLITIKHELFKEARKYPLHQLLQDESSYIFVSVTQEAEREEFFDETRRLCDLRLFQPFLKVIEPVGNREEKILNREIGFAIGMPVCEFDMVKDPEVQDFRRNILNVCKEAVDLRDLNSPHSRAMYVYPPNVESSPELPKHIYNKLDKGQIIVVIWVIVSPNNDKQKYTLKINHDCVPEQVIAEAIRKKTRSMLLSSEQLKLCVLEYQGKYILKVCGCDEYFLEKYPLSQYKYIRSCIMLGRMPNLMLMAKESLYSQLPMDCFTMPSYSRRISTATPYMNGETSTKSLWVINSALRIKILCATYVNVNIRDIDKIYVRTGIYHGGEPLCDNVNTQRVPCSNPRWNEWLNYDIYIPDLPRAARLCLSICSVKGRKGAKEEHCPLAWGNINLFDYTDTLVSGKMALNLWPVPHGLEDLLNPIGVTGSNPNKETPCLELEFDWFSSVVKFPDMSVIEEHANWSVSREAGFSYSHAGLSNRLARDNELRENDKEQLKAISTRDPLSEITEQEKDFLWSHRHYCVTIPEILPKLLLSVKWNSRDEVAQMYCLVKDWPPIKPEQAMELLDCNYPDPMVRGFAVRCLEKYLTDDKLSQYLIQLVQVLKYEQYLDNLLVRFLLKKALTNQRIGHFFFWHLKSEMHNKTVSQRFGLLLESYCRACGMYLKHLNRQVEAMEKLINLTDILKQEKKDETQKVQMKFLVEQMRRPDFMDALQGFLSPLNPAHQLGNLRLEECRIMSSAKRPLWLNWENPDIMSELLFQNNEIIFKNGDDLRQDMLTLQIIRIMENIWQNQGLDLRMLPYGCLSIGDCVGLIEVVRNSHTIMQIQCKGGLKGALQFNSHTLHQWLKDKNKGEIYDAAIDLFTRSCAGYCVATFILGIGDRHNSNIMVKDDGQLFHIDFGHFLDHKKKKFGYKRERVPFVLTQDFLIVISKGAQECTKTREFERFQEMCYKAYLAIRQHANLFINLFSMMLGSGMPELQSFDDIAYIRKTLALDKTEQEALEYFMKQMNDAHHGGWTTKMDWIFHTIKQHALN
CYP3A4, sequence (P08684 whole entry): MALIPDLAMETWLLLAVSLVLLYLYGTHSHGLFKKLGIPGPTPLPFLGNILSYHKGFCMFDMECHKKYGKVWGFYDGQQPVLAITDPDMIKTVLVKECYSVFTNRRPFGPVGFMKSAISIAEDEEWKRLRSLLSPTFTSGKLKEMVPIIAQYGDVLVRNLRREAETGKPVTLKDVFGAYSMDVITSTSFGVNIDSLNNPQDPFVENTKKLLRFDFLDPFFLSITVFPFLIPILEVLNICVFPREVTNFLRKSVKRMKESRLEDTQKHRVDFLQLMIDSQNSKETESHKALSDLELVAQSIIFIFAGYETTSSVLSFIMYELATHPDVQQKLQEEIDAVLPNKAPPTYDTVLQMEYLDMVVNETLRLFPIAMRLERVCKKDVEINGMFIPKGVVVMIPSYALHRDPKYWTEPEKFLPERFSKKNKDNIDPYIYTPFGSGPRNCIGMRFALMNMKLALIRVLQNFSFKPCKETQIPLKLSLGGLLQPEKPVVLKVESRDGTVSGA

Take `N#Cc1ccc(-c2c(-c3nnc[nH]3)sc(N3CCOCC3)c2C#N)c(F)c1`: the Ki was 0.6 nM in [1] and 1440 nM in data set [4]. Moreover, the hepatic extraction ratio in [2] was 0.639; in data set [5] it was 0.529; in data set [6], 0.35. This molecule returned an IC50 in data set [3] of 79 nM. In addition, the efflux ratio in the data set with MDR1 (human) turned out to be 2.6.

In data set [1], `N#Cc1c(N2CCOCC2)sc(C(=O)O)c1-c1ccc(Cl)cc1` displayed a Ki of 230 nM.

Regarding `N#Cc1ccc(-c2c(-c3ncn[nH]3)sc(N3CCOCC3)c2C#N)c(F)c1`, in data set [7], the inhibition entry is “Active”.

In data set [1], `N#Cc1c(N2CCOCC2)sc(-c2cn[nH]n2)c1-c1ccc(Cl)cc1` showed a Ki of 3 nM. In addition, the hepatic extraction ratio in data set [6] came out at 0.7.

The molecule `N#Cc1c(N2CCOCC2)sc(-c2cn[nH]c2)c1-c1ccc(Cl)cc1` showed a Ki in [1] of 175 nM.

As to `N#Cc1c(N2CCOCC2)sc(-c2nc[nH]n2)c1-c1ccc(Cl)cc1`, the Ki in data set [1] worked out at 1.7 nM; in [4], 434 nM. The IC50 in [3] came to 73 nM. Moreover, the hepatic extraction ratio in data set [6] is 0.3.

Regarding `N#Cc1c(N2CCOCC2)sc(-c2ncn[nH]2)c1-c1ccc(Cl)cc1Cl`, the inhibition entry in [7] was “Active”. Moreover, the result in the data set on NCI-H460, in the data set on NCI-H23, in the data set on NCI-H1975 and in the data set with NCI-H1650 was Active.

For the molecule `N#Cc1c(N2CCOCC2)sc(-c2nnc[nH]2)c1-c1ccc(Cl)cc1Cl`, the Ki is 0.35 nM in data set [1] and 2470 nM in data set [4]. For the same molecule, the hepatic extraction ratio in [2] was 0.88; in data set [5] it was 0.89; in [6], 0.3. Besides, the inhibition at 3 µM against CYP3A4, at CYP2C9, at CYP2D6 and against CYP1A2 was less than 30% each time. Moreover, 35 nM corresponded to half-maximal inhibition in data set [3] (IC50). Further, the dose excreted in data set [8] and in [9] was less than 1% throughout. Moreover, the efflux ratio in the data set on MDR1 (human) came out at 2.56.

In data set [1], `N#Cc1c(N2CCOCC2)sc(C(N)=O)c1-c1ccc(Cl)cc1` registered a Ki of 13 nM. In data set [3], it took 760 nM to reach half-maximal inhibition (IC50). Further, the inhibition in [10] is 47%.

Take `Cc1nnc(-c2sc(N3CCOCC3)c(C#N)c2-c2ccc(Cl)cc2)o1`: the Ki in data set [1] was 1280 nM.

In data set [1], `N#Cc1c(N2CCOCC2)sc(-c2cc[nH]n2)c1-c1ccc(Cl)cc1` came in with a Ki of 1.8 nM. For the same molecule, the hepatic extraction ratio in [6] was 0.7.
